The values below come from publication PMC10650344 (RSC Medicinal Chemistry, 2023).

Converted amounts (≈) assume the structure as drawn.

One data set deals with Aβ1–42 aggregation. The data set is classed as cell-based, human. As to conditions: Congo red staining, experimental AD model. The procedure, abridged: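 Differentiated SH-SY5Y cells (retinoic acid, then BDNF) given 20 μM pre-fibrillised Aβ1–42 with test compound. Cells then fixed with 4% paraformaldehyde in PBS at 4 °C for 30 min and PBS-washed. Congo red (1 μM) added for 1 h in the dark, followed by three PBS washes. Bound dye extracted with DMSO, with absorbance read at 497 nm.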

The nature of data set [1]: Experimental water solubility by HPLC. The data set is classed as physicochemical.
Data set [2] has as its system differentiated SHSY-5Y cells. The data set can be described thus: Genotoxicity analysis by Hoechst 33258 fluorescent nuclear staining. As to conditions: for genotoxic properties on the differentiated SHSY-5Y cells: 100 μg mL^−1; for Mean NA/1000 cells ± SD: 100 μg mL^−1, 24 h, nuclear abnormalities. Type of data set: cell-based, human. The procedure, abridged: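 SH-SY5Y differentiated with 10 μM retinoic acid for 8 days (medium refreshed every 2 days), then 25 nM BDNF for 5 days. Test compound applied for 24 h. Cells washed in PBS, fixed in 4% paraformaldehyde at 4 °C for 30 min, then stained with Hoechst 33258 (1 mM) for 5 min at room temperature. Micronuclei, lobbed and notched nuclei scored by fluorescence microscopy in 1000 cells per treatment, in triplicate.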

The nature of data set [3]: log P by shake-flask method. Type of data set: physicochemical. As to conditions: n-octanol/phosphate buffer solution (PBS), pH 7.4. The procedure, abridged:
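Shake-flask partition. About 5 mg of test compound dissolved in 1 mL n-octanol and mixed with an equal volume of PBS, pH 7.4. Mixture inverted 200 times over 5 min, then left 30 min to separate. Each phase assayed by HPLC (C18, 250 × 4.6 mm, isocratic H₂O/ACN + 0.1% TFA, 1 mL min⁻¹). log P taken from the concentration ratio of unionized compound between the phases.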

For data set [4], the system named is differentiated SHSY-5Y cell cultures. Type of data set: cell-based, human. As to conditions: compound 50 μg mL^−1, Aβ1–42 20 μM, 24 h. In short, it runs like this: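 AD model: SH-SY5Y cells differentiated with retinoic acid then BDNF, then exposed to 20 μM Aβ1–42 (fibrillised 24 h in medium). 10⁵ cells seeded; Aβ1–42 with or without test compound (25 or 50 μg mL⁻¹) for 24 h. Cells trypsinised 3 min at 37 °C, spun 500 × g 5 min, stained in binding buffer with Annexin V-FITC and propidium iodide 5 min at room temperature, then analysed by flow cytometry.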

The test system of data set [5] is differentiated SHSY-5Y cells. The data set is described as follows: MTT cell viability. The following applies: 12.5–100 μg mL^−1, 24 h. The data set is classed as cell-based, human. In short, it runs like this:
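Neuron-like cultures made by differentiating SH-SY5Y with 10 μM retinoic acid for 8 days, then 25 nM BDNF for 5 days. Cells incubated 24 h with test compound at 12.5–100 μg mL⁻¹. Controls: untreated cells, and cells given 1.0% Triton X-100. MTT (5 mg mL⁻¹ solution) added for 3 h at 37 °C, formazan dissolved in DMSO, absorbance read at 570 nm. Three independent experiments, mean ± SD.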

Usually solubility stands for how much of the substance goes into solution per volume. Broadly, the logP is a log measure of how a compound divides between an organic and an aqueous phase. A lower logP goes with lower lipophilicity.

Regarding `COc1ccc(/C=C/c2nc(-c3ccc(OC)cc3)cs2)cc1` [6i, (E)-4-(4-Methoxyphenyl)-2-(4-methoxystyryl)thiazole], the “preventive activity against Aβ1–42 aggregation” value in the data set on Aβ1–42 aggregation is “over 80%”. For the same molecule, in data set [1], the concentration in solution (solubility) came to 0.0719 µg/mL (≈ 0.222 µM). In data set [2], the “genotoxic properties on the differentiated SHSY-5Y cells” value was “did not enhance the genotoxic properties” and the “Mean NA/1000 cells ± SD” value worked out at 0.017 NA/1000 cells. Also, the logP in data set [3] was found to be 4.18. In addition, the “reduction of the apoptotic cell death ratio” value in data set [4] is reported as 30%. The “cytotoxic effect on the differentiated SHSY-5Y cells (MTT cell viability)” value in data set [5] was “no cytotoxic effect”.
On to `Brc1ccc(-c2csc(/C=C/c3ccccc3)n2)cc1` [6e, (E)-4-(4-Bromophenyl)-2-styrylthiazole], for which the concentration in solution in data set [1] (solubility) was 0.0175 µg/mL (≈ 0.0511 µM). In data set [2], the “genotoxic properties on the differentiated SHSY-5Y cells” value is on record as “did not enhance the genotoxic properties” and the “Mean NA/1000 cells ± SD” value is reported as 0.017 NA/1000 cells. This molecule also returned a logP in data set [3] of 4.87. Besides, the “cytotoxic effect on the differentiated SHSY-5Y cells (MTT cell viability)” value in data set [5] is “no cytotoxic effect”.
